Data taken from ChEMBL document CHEMBL4145607, “Tamarixetin Exhibits Anti-inflammatory Activity and Prevents Bacterial Sepsis by Increasing IL-10 Production” (J Nat Prod, 2018).
Activity calls are given as the source filed them. No cut-off for these calls is given here.

What was measured:
[1] = system: Mus musculus; experiment: Antiinflammatory activity in Balb/c mouse model of LPS-induced endotoxemia assessed as reduction in serum blood urea nitrogen level at 1 mg/kg, ip pretreated for 1 hr followed by LPS-challenge measured after 12 hrs by ELISA; assay type: functional, organism-based
How it was run: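 In BALB/c mice, 1 mg·kg−1 i.p. was given 1 h before LPS 10 mg·kg−1 i.p. After 12 h, serum AST, ALT and BUN were measured by ELISA. Means ± SEM.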

[2] = system: Mus musculus; experiment: Antiinflammatory activity in Balb/c mouse model of LPS-induced endotoxemia assessed as reduction in serum IL6 level at 1 mg/kg, ip pretreated for 1 hr followed by LPS-challenge measured after 2 hrs by ELISA; assay type: functional, organism-based
How it was run: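 BALB/c mice were dosed with 1 mg·kg−1 i.p. 1 h before LPS 10 mg·kg−1 i.p. Serum was taken 2 h later, and TNF-α, IL-6 and IL-10 were measured by sandwich ELISA. Means ± SEM.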

[3] = system: BMDC; experiment: Inhibition of Escherichia coli DH5alpha infection-induced immune response in C57BL/6 mouse BMDC assessed as reduction in IL-12p70 secretion at 25 uM pretreated for 30 mins followed by Escherichia coli DH5alpha infection for 6 hrs by ELISA; assay type: functional, cell-based
How it was run: (§1)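 C57BL/6 BMDCs received 25 μM compound and E. coli DH5α, 3 × 10^6 CFU·mL−1. Schedules were: compound 30 min before a 6 h infection; co-addition for 6 h; or compound for 30, 60, 90 or 120 min plus 6 h infection. Supernatant TNF-α, IL-6, IL-10 and IL-12p70 were measured by ELISA. At least three experiments in triplicate.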

[4] = system: Mus musculus; experiment: Antiseptic activity in Balb/c mouse model of Escherichia coli K1 infection-induced sepsis assessed as reduction in serum endotoxin level at 1 mg/kg, ip pretreated for 1 hr followed by Escherichia coli K1 infection measured after 12 hrs by chromogenic assay; assay type: functional, organism-based
How it was run: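 BALB/c mice dosed i.p. 1 h before i.p. E. coli K1 (1 × 10^6 CFU per mouse), sera taken at 12 h. Serum diluted 10-fold in endotoxin-free PBS, LAL chromogenic end-point assay; background subtracted, quantified against E. coli endotoxin standard, reported as EU·mL−1.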

[5] = system: Mus musculus; experiment: Antiseptic activity in Balb/c mouse model of Escherichia coli K1 infection-induced sepsis assessed as reduction in bacterial count in liver at 1 mg/kg, ip pretreated for 1 hr followed by Escherichia coli K1 infection measured after 12 hrs; assay type: functional, organism-based
How it was run: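 Pretreatment was 1 mg·kg−1 i.p. 1 h before i.p. E. coli K1 (1 × 10^6 CFU per mouse) in BALB/c mice. At 12 h, lungs, liver and kidneys were homogenized in PBS and diluted 1:1000. 10 μL was plated on LB agar, incubated 24 h at 37 °C, and colonies counted.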

[6] = biological target: T1, Toll-like receptor 4 (Mus musculus) (UniProt Q9QUK6); experiment: Inhibition of LPS-induced TLR4 activation in C57BL/6 mouse BMDC assessed as reduction in IkappaBalpha degradation at 25 uM pretreated for 30 mins followed by LPS-challenge measured after 15 to 90 mins by Western blot analysis; assay type: cell-based
T1 sequence (whole entry): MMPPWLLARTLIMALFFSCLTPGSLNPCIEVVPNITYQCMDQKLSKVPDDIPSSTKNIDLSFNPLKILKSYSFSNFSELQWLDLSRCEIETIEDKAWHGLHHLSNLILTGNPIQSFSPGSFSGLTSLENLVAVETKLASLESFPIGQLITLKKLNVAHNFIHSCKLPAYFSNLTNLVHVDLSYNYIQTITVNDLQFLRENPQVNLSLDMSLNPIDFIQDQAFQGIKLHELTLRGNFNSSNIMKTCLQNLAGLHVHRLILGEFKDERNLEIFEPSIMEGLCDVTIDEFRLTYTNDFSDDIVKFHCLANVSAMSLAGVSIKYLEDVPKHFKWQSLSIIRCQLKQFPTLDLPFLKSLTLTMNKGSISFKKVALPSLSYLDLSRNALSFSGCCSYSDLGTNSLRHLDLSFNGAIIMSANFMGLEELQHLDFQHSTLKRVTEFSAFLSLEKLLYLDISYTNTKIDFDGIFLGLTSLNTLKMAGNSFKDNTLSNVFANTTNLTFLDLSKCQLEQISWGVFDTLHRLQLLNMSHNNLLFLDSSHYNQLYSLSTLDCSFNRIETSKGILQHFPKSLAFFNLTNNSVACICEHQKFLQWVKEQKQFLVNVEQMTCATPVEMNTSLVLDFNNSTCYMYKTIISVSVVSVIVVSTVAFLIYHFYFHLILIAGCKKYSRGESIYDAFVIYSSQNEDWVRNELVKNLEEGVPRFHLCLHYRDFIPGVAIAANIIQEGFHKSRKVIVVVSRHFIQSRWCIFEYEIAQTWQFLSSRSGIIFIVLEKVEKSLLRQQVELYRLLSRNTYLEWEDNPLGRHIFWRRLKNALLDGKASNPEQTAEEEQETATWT
How it was run: (§2)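 BMDCs were pretreated 30 min with 25 μM compound, then stimulated with LPS 50 ng·mL−1 for the indicated times. Lysates (25 μg protein) were run on 10% SDS-PAGE and immunoblotted for phospho/total ERK, JNK, p38 and Akt, plus COX-2, IκBα and α-tubulin, with ECL detection. Representative of three experiments.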

[7] = system: BMDC; experiment: Inhibition of Escherichia coli DH5alpha infection-induced immune response in C57BL/6 mouse BMDC assessed as reduction in IL-6 secretion at 25 uM pretreated for 30 mins followed by Escherichia coli DH5alpha infection for 6 hrs by ELISA; assay type: functional, cell-based; how it was run: as §1
[8] = system: BMDC; experiment: Inhibition of LPS-induced immune response in C57BL/6 mouse BMDC assessed as reduction in TNFalpha secretion up to 25 uM pretreated for 30 mins followed by LPS-challenge measured after 6 hrs by ELISA; assay type: functional, cell-based
How it was run: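 Mouse BMDCs (female C57BL/6 bone marrow, GM-CSF-derived, ≥90% CD11c+ on day 7) pretreated 30 min with graded compound concentrations, then stimulated with LPS 50 ng/mL for 6 h. Supernatant TNF-α, IL-6, IL-10 and IL-12p70 quantified by sandwich ELISA. Mean ± SEM vs LPS-only cells; experiments repeated at least three times.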

[9] = system: BMDC; experiment: Inhibition of LPS-induced immune response in C57BL/6 mouse BMDC assessed as reduction in IL-6 secretion at 25 uM treated 6 hrs post LPS-challenge measured after 60 to 120 mins by ELISA; assay type: functional, cell-based
How it was run: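 Bone marrow DCs from 6-week-old female C57BL/6 mice, RBC-lysed, cultured in RPMI-1640/10% FBS with 10 ng/mL rmGM-CSF, 37 °C, 5% CO2. Cells given LPS 50 ng/mL for 6 h, then 25 μM compound added for 30, 60, 90 or 120 min. Supernatant TNF-α, IL-6, IL-10, IL-12p70 measured by sandwich ELISA. Mean ± SEM, compared with LPS-only DCs.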

[10] = biological target: T1, Toll-like receptor 4 (Mus musculus); experiment: Inhibition of LPS-induced TLR4 activation in C57BL/6 mouse BMDC assessed as reduction in ERK phosphorylation at 25 uM pretreated for 30 mins followed by LPS-challenge measured after 15 to 90 mins by Western blot analysis; assay type: cell-based; how it was run: as §2

In the case of `COc1ccc(-c2oc3cc(O)cc(O)c3c(=O)c2O)cc1O` [TAMARIXETIN], the Activity [1] is reported as “Active”, the Activity [2] is reported as “Active” and the inhibition [3] is reported as “Active”. For the same compound, the Activity [4] was “Active”, the Activity [5] was “Active” and the inhibition [6] was “Active”. The inhibition [7] was “Active”, the inhibition [8] was “Active” and the inhibition [9] was “inactive”. The inhibition [10] was “inactive”.
